ChEMBL document CHEMBL3259701, “Siderophore receptor-mediated uptake of lactivicin analogues in gram-negative bacteria” (J Med Chem, 2014)
Values after ≈ are worked out from the molar mass of the structure shown.

Legend:
[1] = system: Escherichia coli; assay: Antibacterial activity against Escherichia coli DH5alpha expressing beta-lactamase SHV-5 by CLSI broth microdilution method; assay type: functional; conditions: DH5[alpha]
[2] = system: Escherichia coli; assay: Antibacterial activity against Escherichia coli DH5alpha expressing beta-lactamase TEM-1 by CLSI broth microdilution method; assay type: functional; conditions: DH5[alpha]
[3] = system: Escherichia coli; assay: Antibacterial activity against Escherichia coli DH5alpha expressing beta-lactamase OXA-58 by CLSI broth microdilution method; assay type: functional; conditions: DH5[alpha]
[4] = system: Escherichia coli; assay: Antibacterial activity against Escherichia coli DH5alpha expressing beta-lactamase NDM-1 by CLSI broth microdilution method; assay type: functional; conditions: DH5[alpha]
[5] = system: Escherichia coli; assay: Antibacterial activity against Escherichia coli DH5alpha expressing beta-lactamase OXA-24/40 by CLSI broth microdilution method; assay type: functional; conditions: DH5[alpha]
[6] = system: Escherichia coli; assay: Antibacterial activity against Escherichia coli DH5alpha expressing beta-lactamase SHV-12 by CLSI broth microdilution method; assay type: functional; conditions: DH5[alpha]
[7] = system: Escherichia coli; assay: Antibacterial activity against Escherichia coli DH5alpha by CLSI broth microdilution method; assay type: functional; conditions: DH5[alpha]
[8] = system: Escherichia coli; assay: Antibacterial activity against Escherichia coli DH5alpha harboring pUCP26 empty vector by CLSI broth microdilution method; assay type: functional; conditions: DH5[alpha]
[9] = system: Escherichia coli; assay: Antibacterial activity against Escherichia coli DH5alpha expressing beta-lactamase VIM-2 by CLSI broth microdilution method; assay type: functional; conditions: DH5[alpha]
[10] = system: Escherichia coli; assay: Antibacterial activity against Escherichia coli DH5alpha expressing beta-lactamase CTX-M-15 by CLSI broth microdilution method; assay type: functional; conditions: DH5[alpha]
[11] = system: Escherichia coli; assay: Antibacterial activity against Escherichia coli DH5alpha expressing beta-lactamase KPC-3 by CLSI broth microdilution method; assay type: functional; conditions: DH5[alpha]
[12] = system: Escherichia coli; assay: Antibacterial activity against Escherichia coli DH5alpha expressing beta-lactamase TEM-24 by CLSI broth microdilution method; assay type: functional; conditions: DH5[alpha]
[13] = system: Acinetobacter baumannii; assay: Antibacterial activity against Acinetobacter baumannii AB-3167 by CLSI broth microdilution method; assay type: functional
[14] = system: Pseudomonas aeruginosa; assay: Antibacterial activity against Pseudomonas aeruginosa PAO1 by CLSI broth microdilution method; assay type: functional
[15] = system: Klebsiella pneumoniae; assay: Antibacterial activity against Klebsiella pneumoniae KP-3700 by CLSI broth microdilution method; assay type: functional
[16] = Displacement of fluorescent Bocillin FL from Pseudomonas aeruginosa PBP1b
[17] = system: Escherichia coli; assay: Antibacterial activity against Escherichia coli EC-28 by CLSI broth microdilution method; assay type: functional
[18] = Displacement of fluorescent Bocillin FL from Pseudomonas aeruginosa PBP2
[19] = target: Penicillin-binding protein 1A (Pseudomonas aeruginosa PAO1, UniProt Q07806); assay: Displacement of fluorescent Bocillin FL from N-terminal His tagged Pseudomonas aeruginosa PAO1 PBP1a (residues 36 to 822) expressed in Escherichia coli BL21 (Gold cells)
[20] = system: Pseudomonas aeruginosa; assay: Antibacterial activity against Pseudomonas aeruginosa 1091-05 by CLSI broth microdilution method; assay type: functional
[21] = Displacement of fluorescent Bocillin FL from Pseudomonas aeruginosa PBP3
[22] = system: Escherichia coli; assay: Ratio of MIC for Escherichia coli DH5alpha expressing beta-lactamase OXA-24/40 to MIC for Escherichia coli DH5alpha harboring pUCP26 empty vector; assay type: functional, DH5[alpha]
Outline: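 Isogenic E. coli panel in which each strain was engineered to express a single common β-lactamase. MIC for the OXA-24/40 strain was divided by the MIC for the empty-vector control strain. MICs were obtained by CLSI broth microdilution.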

Sequence of Penicillin-binding protein 1A (Q07806 whole entry, the tested form may be a part): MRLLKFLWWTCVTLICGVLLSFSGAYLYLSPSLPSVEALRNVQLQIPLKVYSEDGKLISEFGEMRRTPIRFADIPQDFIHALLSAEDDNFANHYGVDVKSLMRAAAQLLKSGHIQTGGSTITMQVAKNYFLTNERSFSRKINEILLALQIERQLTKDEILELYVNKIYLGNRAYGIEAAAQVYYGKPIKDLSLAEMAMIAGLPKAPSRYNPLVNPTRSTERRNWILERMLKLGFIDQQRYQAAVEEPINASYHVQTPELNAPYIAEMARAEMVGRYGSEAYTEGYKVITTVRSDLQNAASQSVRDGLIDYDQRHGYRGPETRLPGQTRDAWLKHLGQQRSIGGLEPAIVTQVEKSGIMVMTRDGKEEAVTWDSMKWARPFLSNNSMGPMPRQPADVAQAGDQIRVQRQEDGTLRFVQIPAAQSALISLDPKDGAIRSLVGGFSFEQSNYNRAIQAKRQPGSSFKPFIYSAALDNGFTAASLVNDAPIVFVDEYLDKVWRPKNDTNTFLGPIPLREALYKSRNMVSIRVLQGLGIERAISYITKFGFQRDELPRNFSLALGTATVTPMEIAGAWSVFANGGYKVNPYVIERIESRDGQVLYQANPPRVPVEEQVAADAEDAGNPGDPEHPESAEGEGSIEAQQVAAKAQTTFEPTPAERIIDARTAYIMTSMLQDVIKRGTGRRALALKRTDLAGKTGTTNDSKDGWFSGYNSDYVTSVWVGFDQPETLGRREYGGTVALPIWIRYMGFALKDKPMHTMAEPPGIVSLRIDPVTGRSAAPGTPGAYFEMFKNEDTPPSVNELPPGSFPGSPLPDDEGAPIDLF

Row | SMILES | MIC [1] [µg/mL] | MIC [2] [µg/mL] | MIC [3] [µg/mL] | MIC [4] [µg/mL] | MIC [5] [µg/mL] | MIC [6] [µg/mL] | MIC [7] [µg/mL] | MIC [9] [µg/mL] | MIC [10] [µg/mL] | MIC [11] [µg/mL] | MIC [12] [µg/mL] | MIC [13] [µg/mL] | MIC [14] [µg/mL] | MIC [15] [µg/mL] | IC50 [16] [nM] | MIC [17] [µg/mL] | IC50 [18] [nM] | IC50 [19] [nM] | MIC [20] [µg/mL] | IC50 [21] [nM] | other results
1 | CC1(C)[C@H](NC(=O)/C(=N\OCc2cc(=O)c(O)cn2O)c2csc(N)n2)C(=O)N1OS(=O)(=O)O | > 64 | 0.03 (≈ 0.0579 µM) | 0.125 (≈ 0.241 µM) | 0.06 (≈ 0.116 µM) | 0.125 (≈ 0.241 µM) | > 64 | 0.125 (≈ 0.241 µM) | 0.03 (≈ 0.0579 µM) | 1 (≈ 1.93 µM) | 0.125 (≈ 0.241 µM) | > 64 |  |  |  |  |  |  |  |  |  | MIC [8]: 0.125 µg/mL (≈ 0.241 µM)
2 | CC(C)(O/N=C(\C(=O)N[C@H]1CON(C2(C(=O)O)C[C@H](NC(=O)OCc3ccccc3)C(=O)O2)C1=O)c1csc(N)n1)C(=O)O (some centres undefined) |  |  |  |  |  |  |  |  |  |  |  | > 64 | > 64 | > 64 | 1740 | > 64 | 33300 | 65 | > 64 |  | 
3 | Nc1nc(/C(=N/OCc2cc(=O)c(O)cn2O)C(=O)N[C@H]2CON(C3(C(=O)O)CCC(=O)O3)C2=O)cs1 (some centres undefined) | 32 (≈ 59.4 µM) | 1 (≈ 1.86 µM) | 1 (≈ 1.86 µM) | 1 (≈ 1.86 µM) | 1 (≈ 1.86 µM) | 16 (≈ 29.7 µM) | 1 (≈ 1.86 µM) | 0.5 (≈ 0.929 µM) | 4 (≈ 7.43 µM) | 1 (≈ 1.86 µM) | 4 (≈ 7.43 µM) | 0.5 (≈ 0.929 µM) | 8 (≈ 14.9 µM) | 32 (≈ 59.4 µM) | 2460 | 2 (≈ 3.71 µM) | 22200 | 46 | 4 (≈ 7.43 µM) | 140 | MIC [8]: 0.5 µg/mL (≈ 0.929 µM)
4 | CC(C)(O/N=C(\C(=O)N[C@H]1CON(C2(C(=O)O)C[C@@H](NC(=O)OCc3ccccc3)C(=O)O2)C1=O)c1csc(N)n1)C(=O)O (some centres undefined) |  |  |  |  |  |  |  |  |  |  |  | > 64 | > 64 | > 64 | 2440 | > 64 | 47100 | 110 | > 64 |  | 
5 | CC1(C)S[C@@H]2[C@H](NC(=O)[C@H](N)c3ccccc3)C(=O)N2[C@H]1C(=O)O [AMPICILLIN] | > 64 | > 64 | > 64 | > 64 | 32 (≈ 91.6 µM) | > 64 |  | > 64 | > 64 | 64 (≈ 183 µM) | > 64 |  |  |  |  |  |  |  |  |  | 
6 | C[C@H]1[C@H](NC(=O)/C(=N\OC(C)(C)C(=O)O)c2csc(N)n2)C(=O)N1S(=O)(=O)O [AZTREONAM] |  |  |  |  |  |  |  |  |  |  |  |  |  |  | 2870 |  | > 300000 | 3340 |  | 8 | 
7 | CC[C@H](O)Cn1c(-c2cc(=O)c(O)c[nH]2)nn(S(=O)(=O)[N-]C(=O)N2C[C@H](NC(=O)/C(=N\OC(C)(C)C(=O)[O-])c3csc(N)n3)C2=O)c1=O.[Na+].[Na+] | 0.5 | 0.03 | 0.125 | 0.03 | 0.25 | 0.25 | 0.125 | 0.015 | 0.25 | 0.06 | 0.125 |  |  |  |  |  |  |  |  |  | MIC [8]: 0.125 µg/mL
8 | CC(C)(O/N=C(\C(=O)N[C@H]1CON(C2(C(=O)O)C[C@@H](NC(=O)c3cc(=O)c(O)cn3O)C(=O)O2)C1=O)c1csc(N)n1)C(=O)O (some centres undefined) |  |  |  |  |  |  |  |  |  |  |  | 0.5 (≈ 0.765 µM) | 16 (≈ 24.5 µM) | 16 (≈ 24.5 µM) | 820 | 1 (≈ 1.53 µM) | 6410 | 46 | 2 (≈ 3.06 µM) | 65 | 
9 | CC(C)(O/N=C(\C(=O)N[C@H]1CON(C2(C(=O)O)CCC(=O)O2)C1=O)c1csc(N)n1)C(=O)O (some centres undefined) | 0.5 (≈ 1.03 µM) | 0.25 (≈ 0.515 µM) | 0.25 (≈ 0.515 µM) | 0.5 (≈ 1.03 µM) | 1 (≈ 2.06 µM) | 0.25 (≈ 0.515 µM) | 0.25 (≈ 0.515 µM) | 0.25 (≈ 0.515 µM) | 0.5 (≈ 1.03 µM) | 0.5 (≈ 1.03 µM) | 0.5 (≈ 1.03 µM) | 32 (≈ 65.9 µM) | 32 (≈ 65.9 µM) | 4 (≈ 8.24 µM) | 1230 |  | 33300 | 46 | 32 (≈ 65.9 µM) | 92 | Ratio [22]: 4; MIC [8]: 0.25 µg/mL (≈ 0.515 µM)
10 | CC(C)(O/N=C(\C(=O)N[C@H]1CON(C2(C(=O)O)C[C@H](NC(=O)c3cc(=O)c(O)cn3O)C(=O)O2)C1=O)c1csc(N)n1)C(=O)O (some centres undefined) |  |  |  |  |  |  |  |  |  |  |  | 0.5 (≈ 0.765 µM) | 2 (≈ 3.06 µM) | 8 (≈ 12.2 µM) | 820 | 1 (≈ 1.53 µM) | 3700 | 46 | 64 (≈ 97.9 µM) | 92 | 
